Blank lines part the entries; values can stand above or below the molecule they belong to. Calls of active or inactive are those of the source. The calls are words filed in the database; no cut-off is given here. Square brackets hold non-standard residues; d marks the D form. Peptide text beside a SMILES is read from it.
What was measured:
[1] = target: Melanocortin receptor 4 (Mus musculus) (UniProt P56450); assay: Agonist activity at mouse MC4R expressed in HEK293 cells assessed as cAMP accumulation incubated for 2 hrs by alphascreen assay relative to Ac-His-DPhe-Arg-Trp-NH2; type: functional, cell-based
Sequence of Melanocortin receptor 4 (Mus musculus) (P56450 whole entry): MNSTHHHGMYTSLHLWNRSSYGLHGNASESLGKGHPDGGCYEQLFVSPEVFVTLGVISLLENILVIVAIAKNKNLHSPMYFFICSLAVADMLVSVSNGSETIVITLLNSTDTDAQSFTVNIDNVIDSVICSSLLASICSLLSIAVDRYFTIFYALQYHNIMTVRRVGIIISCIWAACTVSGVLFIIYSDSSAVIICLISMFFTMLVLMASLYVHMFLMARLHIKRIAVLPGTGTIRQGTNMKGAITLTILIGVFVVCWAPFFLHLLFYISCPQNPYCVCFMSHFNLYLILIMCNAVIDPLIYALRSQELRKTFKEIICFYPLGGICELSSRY
How it was run: (§1)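 HEK293 cells stably expressing mouse MC1R, MC3R (Flag-tagged), MC4R or MC5R, 10,000 cells/well, stimulated with ligand at 10^-13 to 10^-4 M for 2 h at room temperature in HBSS stimulation buffer with 0.5 mM IBMX, 0.1% BSA, pH 7.4. cAMP read by AlphaScreen competition after a further 2 h with donor beads.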

[2] = target: Melanocyte-stimulating hormone receptor (Mus musculus) (UniProt Q01727); assay: Agonist activity at mouse MC1R expressed in HEK293 cells assessed as cAMP accumulation incubated for 2 hrs by alphascreen assay relative to Ac-His-DPhe-Arg-Trp-NH2; type: functional, cell-based; how it was run: as §1
Sequence of Melanocyte-stimulating hormone receptor (Mus musculus) (Q01727 whole entry, looked up): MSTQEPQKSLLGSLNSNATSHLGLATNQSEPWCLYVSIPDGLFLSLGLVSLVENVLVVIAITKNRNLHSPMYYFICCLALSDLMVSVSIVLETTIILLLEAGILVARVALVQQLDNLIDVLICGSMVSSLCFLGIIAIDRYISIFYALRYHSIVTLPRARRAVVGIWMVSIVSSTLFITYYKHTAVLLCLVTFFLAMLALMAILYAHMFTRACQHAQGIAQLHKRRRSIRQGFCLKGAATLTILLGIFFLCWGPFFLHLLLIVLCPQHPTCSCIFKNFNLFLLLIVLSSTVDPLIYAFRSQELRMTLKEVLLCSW

[3] = target: Melanocortin receptor 3 (Mus musculus) (UniProt P33033); assay: Displacement of 125I-NDP-MSH from mouse MC3R expressed in HEK293 cells at 100 uM incubated for 1 hr by gamma counting analysis; type: cell-based
Sequence of Melanocortin receptor 3 (Mus musculus) (P33033 whole entry): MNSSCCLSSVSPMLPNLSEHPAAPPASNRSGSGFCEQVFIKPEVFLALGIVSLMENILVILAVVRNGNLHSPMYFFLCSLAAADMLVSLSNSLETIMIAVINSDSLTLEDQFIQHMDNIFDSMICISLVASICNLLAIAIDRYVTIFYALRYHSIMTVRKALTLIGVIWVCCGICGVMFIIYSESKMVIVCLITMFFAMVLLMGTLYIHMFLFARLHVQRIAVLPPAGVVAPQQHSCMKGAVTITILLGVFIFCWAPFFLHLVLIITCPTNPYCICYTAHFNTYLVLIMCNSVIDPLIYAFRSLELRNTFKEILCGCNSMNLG
How it was run: (§2)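 Mouse MC3R-Flag transiently transfected into HEK293 cells using FuGene6 two days before assay. Cells exposed 1 h at 37°C to 125I-NDP-MSH (100,000 cpm/well) plus competitor at 10^-12 to 10^-4 M in DMEM/0.1% BSA, then washed, lysed and gamma counted. Nonspecific binding defined with 10^-6 M NDP-MSH. Duplicates, ≥2 independent experiments.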

[4] = target: Melanocortin receptor 3 (Mus musculus) (UniProt P33033); assay: Agonist activity at mouse MC3R expressed in HEK293 cells assessed as cAMP accumulation at 100 uM incubated for 2 hrs by alphascreen assay; type: functional, cell-based
How it was run: (§3)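 cAMP response at 100 μM in stably transfected HEK293 cells (mouse MC3R-Flag, MC4R or MC5R), expressed as % of maximal NDP-MSH signal. AlphaScreen readout after 2 h room-temperature stimulation in IBMX-containing HBSS buffer, pH 7.4. Duplicate points, at least three independent experiments.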

[5] = target: Melanocortin receptor 5 (Mus musculus) (UniProt P41149); assay: Agonist activity at mouse MC5R expressed in HEK293 cells assessed as cAMP accumulation at 100 uM incubated for 2 hrs by alphascreen assay; type: functional, cell-based; how it was run: as §3
Sequence of Melanocortin receptor 5 (Mus musculus) (P41149 whole entry): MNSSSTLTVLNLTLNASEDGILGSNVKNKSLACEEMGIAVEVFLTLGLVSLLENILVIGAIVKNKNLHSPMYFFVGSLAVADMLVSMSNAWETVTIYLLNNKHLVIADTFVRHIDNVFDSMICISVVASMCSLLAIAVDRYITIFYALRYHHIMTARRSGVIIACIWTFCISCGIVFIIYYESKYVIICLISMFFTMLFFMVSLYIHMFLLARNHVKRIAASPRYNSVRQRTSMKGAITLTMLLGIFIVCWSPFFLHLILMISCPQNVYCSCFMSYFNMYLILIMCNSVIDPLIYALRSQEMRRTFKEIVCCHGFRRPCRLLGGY

[6] = target: Melanocortin receptor 5 (Mus musculus) (UniProt P41149); assay: Agonist activity at mouse MC5R expressed in HEK293 cells assessed as cAMP accumulation incubated for 2 hrs by alphascreen assay relative to Ac-His-DPhe-Arg-Trp-NH2; type: functional, cell-based; how it was run: as §1
[7] = target: Melanocortin receptor 4 (Mus musculus) (UniProt P56450); assay: Displacement of 125I-NDP-MSH from mouse MC4R expressed in HEK293 cells incubated for 1 hr by gamma counting analysis relative to Ac-His-DPhe-Arg-Trp-NH2; type: cell-based
How it was run: (§4)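 Whole HEK293 cells stably expressing mouse MC1R or MC4R, grown to 90-100% confluency, incubated 1 h at 37°C in DMEM/0.1% BSA with 125I-NDP-MSH (100,000 cpm/well) and unlabeled ligand at 10^-12 to 10^-4 M. After one wash, cells lysed with NaOH/Triton X-100 and gamma counted. Nonspecific binding defined with 10^-6 M NDP-MSH.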

[8] = target: Melanocortin receptor 4 (Mus musculus) (UniProt P56450); assay: Agonist activity at mouse MC4R expressed in HEK293 cells assessed as cAMP accumulation at 100 uM incubated for 2 hrs by alphascreen assay; type: functional, cell-based; how it was run: as §3
[9] = target: Melanocortin receptor 3 (Mus musculus) (UniProt P33033); assay: Displacement of 125I-NDP-MSH from mouse MC3R expressed in HEK293 cells incubated for 1 hr by gamma counting analysis relative to Ac-His-DPhe-Arg-Trp-NH2; type: cell-based; how it was run: as §2
Mus musculus [10] = assay: Reduction in food intake in female 129/Sv x C57BL/6J mouse at 2.5 to 5 nmol, icv measured at 48 to 72 hrs post dose; type: functional, organism-based
How it was run: (§5)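 Crossover design in mice aged 8 weeks with lateral-ventricle cannulas (placement validated by PYY3-36), chow ad libitum, 12-h light/dark. Single ICV injection of 1.0, 2.5 or 5.0 nmol in 3 µL saline, or saline alone, 2 h before lights out. Food intake and body weight weighed at 0, 2, 4, 6, 8, 24, 48, 72 h. One-way ANOVA with Bonferroni test versus saline.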

Mus musculus [11] = assay: Effect on body weight in female 129/Sv x C57BL/6J mouse at 2.5 to 5 nmol, icv measured at 2 to 72 hrs post dose; type: ADME, organism-based; details: in vivo, icv_or_intrathecal; how it was run: as §5
Mus musculus [12] = assay: Reduction in food intake in female 129/Sv x C57BL/6J mouse at 2.5 to 5 nmol, icv measured at 24 hrs post dose; type: functional, organism-based; how it was run: as §5
Mus musculus [13] = assay: Reduction in food intake in female 129/Sv x C57BL/6J mouse at 2.5 to 5 nmol, icv measured at 2 to 8 hrs post dose; type: functional, organism-based; how it was run: as §5
Mus musculus [14] = assay: Effect on body weight in male 129/Sv x C57BL/6J mouse at 2.5 to 5 nmol, icv measured at 2 to 72 hrs post dose; type: ADME, organism-based; details: in vivo, icv_or_intrathecal; how it was run: as §5
Mus musculus [15] = assay: Reduction in food intake in male 129/Sv x C57BL/6J mouse at 2.5 to 5 nmol, icv measured at 2 to 5 hrs post dose; type: functional, organism-based
Mus musculus [16] = assay: Reduction in food intake in icv dosed male 129/Sv x C57BL/6J mouse measured at 2 to 72 hrs post dose; type: functional, organism-based; how it was run: as §5
Mus musculus [17] = assay: Reduction in food intake in male 129/Sv x C57BL/6J mouse at 2.5 to 5 nmol, icv measured at 24 to 72 hrs post dose; type: functional, organism-based; how it was run: as §5
Mus musculus [18] = assay: Toxicity in male 129/Sv x C57BL/6J mouse assessed as drug tolerability at 2.5 and 5 nmol, icv measured at 2 to 72 hrs post dose; type: organism-based; details: in vivo
[19] = target: Melanocyte-stimulating hormone receptor (Mus musculus) (UniProt Q01727); assay: Displacement of 125I-NDP-MSH from mouse MC1R expressed in HEK293 cells incubated for 1 hr by gamma counting analysis relative to Ac-His-DPhe-Arg-Trp-NH2; type: cell-based; how it was run: as §4

Structure (SMILES): CC(=O)N[C@H](Cc1cnc[nH]1)C(=O)N[C@H](Cc1ccccc1)C(=O)N[C@@H](CCCNC(=N)N)C(=O)N[C@H](Cc1c[nH]c2ccccc12)C(=O)N1CCC[C@@H]1C(=O)NCC(=O)N1CCC[C@@H]1C(=O)NCC(=O)N1CCC[C@@H]1C(=O)NCC(=O)N1CCC[C@@H]1C(=O)NCC(=O)N1CCC[C@@H]1C(=O)NCC(=O)N1CCC[C@H]1C(=O)NCC(N)=O
Ratio EC50 [1]: 0.2
Ratio EC50 [2]: 2
inhibition [3]: 85%

Structure (SMILES): CC(=O)N[C@@H](Cc1c[nH]cn1)C(=O)N[C@H](Cc1ccc2ccccc2c1)C(=O)N[C@@H](CCCN=C(N)N)C(=O)N[C@@H](Cc1c[nH]c2ccccc12)C(N)=O
Activity [4]: 45%
Activity [5]: 75%

Structure (SMILES): N=C(N)NCCC[C@H](NC(=O)[C@@H](Cc1ccccc1)NC(=O)[C@H](Cc1cnc[nH]1)NC(=O)CNC(=O)[C@@H]1CCCN1C(=O)CNC(=O)[C@@H]1CCCN1C(=O)CNC(=O)[C@@H]1CCCN1C(=O)CNC(=O)[C@@H]1CCCN1C(=O)CNC(=O)[C@@H]1CCCN1C(=O)CNC(=O)[C@@H]1CCCN1)C(=O)N[C@@H](Cc1c[nH]c2ccccc12)C(N)=O (H-PGPGPGPGPGPGH[dF]RW-NH2)
Ratio EC50 [2]: 0.9
Ratio EC50 [6]: 2

Structure (SMILES): CC(=O)N[C@@H](Cc1cnc[nH]1)C(=O)N[C@H](Cc1ccccc1)C(=O)N[C@@H](CCCNC(=N)N)C(=O)N[C@@H](Cc1c[nH]c2ccccc12)C(=O)NCCCOCCOCCOCCCNC(=O)COCC(=O)N[C@@H](Cc1cnc[nH]1)C(=O)N[C@H](Cc1ccccc1)C(=O)N[C@@H](CCCNC(=N)N)C(=O)N[C@@H](Cc1c[nH]c2ccccc12)C(N)=O
Activity (Mus musculus [10]): inactive
Activity (Mus musculus [11]): Non-toxic
Activity (Mus musculus [12]): Active
Activity (Mus musculus [13]): inactive
Activity (Mus musculus [14]): Non-toxic
Activity (Mus musculus [15]): Active
Activity (Mus musculus [16]): Dose-dependent effect
Activity (Mus musculus [17]): inactive
Activity (Mus musculus [18]): Non-toxic

The remaining lines, values ahead:

Ratio EC50 [2]: 3
Structure (SMILES): CC(=O)N[C@H](Cc1cnc[nH]1)C(=O)N[C@H](Cc1ccccc1)C(=O)N[C@@H](CCCNC(=N)N)C(=O)N[C@H](Cc1c[nH]c2ccccc12)C(=O)N1CCC[C@@H]1C(=O)NCC(=O)N1CCC[C@@H]1C(=O)NCC(=O)N1CCC[C@@H]1C(=O)NCC(=O)N1CCC[C@@H]1C(=O)NCC(=O)N1CCC[C@@H]1C(=O)NCC(=O)N1CCC[C@H]1C(=O)NCC(=O)N[C@@H](Cc1cnc[nH]1)C(=O)N[C@H](Cc1ccccc1)C(=O)N[C@@H](CCCNC(=N)N)C(=O)N[C@@H](Cc1c[nH]c2ccccc12)C(N)=O

inhibition [3]: 60%
Structure (SMILES): CC(=O)N[C@@H](Cc1cnc[nH]1)C(=O)N[C@H](Cc1ccccc1)C(=O)N[C@@H](CCCNC(=N)N)C(=O)N[C@@H](Cc1c[nH]c2ccccc12)C(N)=O

Ratio IC50 [7]: 2
Activity [8]: 85%
Activity [4]: 80%
Ratio IC50 [9]: 4
Structure (SMILES): CC(=O)N[C@@H](Cc1cnc[nH]1)C(=O)N[C@H](Cc1ccc2ccccc2c1)C(=O)N[C@@H](CCCNC(=N)N)C(=O)N[C@@H](Cc1c[nH]c2ccccc12)C(=O)NCCCOCCOCCOCCCNC(=O)COCC(=O)N[C@@H](Cc1cnc[nH]1)C(=O)N[C@H](Cc1ccc2ccccc2c1)C(=O)N[C@@H](CCCNC(=N)N)C(=O)N[C@@H](Cc1c[nH]c2ccccc12)C(N)=O

Ratio EC50 [1]: 0.7
Ratio EC50 [2]: 0.6
Ratio EC50 [6]: 2
inhibition [3]: 78%
Structure (SMILES): N=C(N)NCCC[C@H](NC(=O)[C@@H](Cc1ccccc1)NC(=O)[C@H](Cc1cnc[nH]1)NC(=O)COCC(=O)NCCCOCCOCCOCCCN)C(=O)N[C@@H](Cc1c[nH]c2ccccc12)C(N)=O

Activity [8]: 40%
Ratio IC50 [19]: 1
Ratio IC50 [9]: 1
Structure (SMILES): N=C(N)NCCC[C@H](NC(=O)[C@@H](Cc1ccc2ccccc2c1)NC(=O)[C@H](Cc1cnc[nH]1)NC(=O)COCC(=O)NCCCOCCOCCOCCCN)C(=O)N[C@@H](Cc1c[nH]c2ccccc12)C(N)=O

Ratio IC50 [19]: 2
Ratio IC50 [9]: 6
Structure (SMILES): CC(=O)N[C@@H](Cc1cnc[nH]1)C(=O)N[C@H](Cc1ccccc1)C(=O)N[C@@H](CCCNC(=N)N)C(=O)N[C@@H](Cc1c[nH]c2ccccc12)C(=O)NCCCOCCOCCOCCCNC(=O)COCC(N)=O

Activity [8]: 20%
Ratio IC50 [19]: 2
Activity [4]: 40%
Structure (SMILES): CC(=O)N[C@@H](Cc1cnc[nH]1)C(=O)N[C@H](Cc1ccc2ccccc2c1)C(=O)N[C@@H](CCCNC(=N)N)C(=O)N[C@@H](Cc1c[nH]c2ccccc12)C(=O)NCCCOCCOCCOCCCNC(=O)COCC(N)=O

From ChEMBL document CHEMBL3797098, “An in Vitro and in Vivo Investigation of Bivalent Ligands That Display Preferential Binding and Functional Activity for Different Melanocortin Receptor Homodimers” (J Med Chem, 2016)
